The list is not random: actives were taken first. Their share in the collection is about 9.6%.
PTEN del growth – PTEN-deleted cell growth suppression; HCT116 PTEN-null viability, CellTiter-Glo, 60 h; stronger effect = lower value; viability, % at 10 µM; 140,000 tested, 1.2% active;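 active means viability at or below a set limit, 4 SD under the median of all tested compounds, cut at about 3.7% in these data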;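 further: PTEN knockout HCT116 line with beta catenin targeted HCT116 as companion control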
L major viab – Leishmania major promastigote growth inhibition; inhibition, % at 10 µM; 200,000 tested, 9% active; Leishmania major promastigotes, resazurin fluorescence viability; AID 1063; in the data active means inhibition above about 50%;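 further: promastigotes grown with compound for 44 hours at 28 °C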
PMI act satM6P – PMI (human) activation, high substrate. P34949. coupled PMI enzyme assay, resazurin fluorescence, 20 min; stronger effect = higher value; 1 = untreated enzyme, 0 = substrate-free blank. 190,000 tested, 0.34% active. activation factor at 20 µM. AID 1216;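 active means activation factor of 2 or more at 20 µM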
Target sequence (P34949 whole entry, looked up): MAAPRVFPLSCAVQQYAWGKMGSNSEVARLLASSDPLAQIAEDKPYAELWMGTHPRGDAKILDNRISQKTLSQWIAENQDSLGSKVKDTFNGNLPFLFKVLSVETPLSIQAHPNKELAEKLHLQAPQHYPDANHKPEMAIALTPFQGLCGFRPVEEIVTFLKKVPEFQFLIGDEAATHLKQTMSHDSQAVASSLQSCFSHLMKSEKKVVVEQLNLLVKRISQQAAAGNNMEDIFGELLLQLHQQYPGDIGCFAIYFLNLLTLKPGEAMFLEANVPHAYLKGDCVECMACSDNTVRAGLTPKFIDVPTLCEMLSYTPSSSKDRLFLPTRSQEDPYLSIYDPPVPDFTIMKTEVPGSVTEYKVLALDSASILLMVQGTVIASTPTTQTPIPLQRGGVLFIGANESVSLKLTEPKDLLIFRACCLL
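Material: human phosphomannose isomerase with PGI, G6PDH, diaphorase coupling enzymes / Reagent: Man-6-P substrate 1.0 mM / Dosing: single compound dose of 20 µM, 1% DMSO final / Incubation: enzyme reaction with compound 20 min at room temperature / Signal: resorufin fluorescence (Ex 544/Em 590 nm) from resazurin via diaphorase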
HCT116 bCat-KO – beta-catenin-lacking colon tumor cell growth suppression; viability, % at 10 µM; AID 818; 140,000 tested, 1.5% active; HCT116 beta-catenin knockout viability, CellTiter-Glo, 60 h; stronger effect = lower value;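 active means viability at or under a set limit, the compound median less 4 SD, cut at about 6% in these data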;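 further: 0% = Hyamine 1622 control at 20 µM and 100% = untreated cell control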
PMI activator – phosphomannose isomerase (human) activation. activation factor at 20 µM. AID 1214. 190,000 tested, 0.005% active. P34949. purified human PMI, coupled resazurin fluorescence, 20 min; stronger effect = higher value; 1 = vehicle control, 0 substrate-free wells;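 active means activation factor of 2 or more at 20 µM, relative to plate controls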
Starred values were filed as active, the others as inactive; . = no result given.

SMILES | PTEN del growth | L major viab | PMI act satM6P | HCT116 bCat-KO | PMI activator
CCCCc1cc(=O)oc2cc(C)cc(O)c12 | 17 | 82* | 0.9 | 5.1* | 1
CC(NC(=O)C(C)N1C(=O)C2C3CC(C(Br)C3Br)C2C1=O)c1ccccc1 (stereo not drawn) | 103 | 82* | 1.1 | 95 | 1.1
COc1ccc2nc3sc(C(=O)NCCN4CCc5ccccc5C4)cc3cc2c1 | 56 | 44 | 0.9 | 63 | 1.1
Oc1ccc(/C=N/Nc2ccccc2)cc1 | . | -1 | 2.5* | . | 1.6
C#CCN1C(=O)S/C(=C/C=C/c2ccc(N(C)C)cc2)C1=O | 73 | 88* | 0.7 | 72 | 1
COc1cccc(NC(=O)c2cc(-c3ccncc3)nc3c(C)cc(C)cc23)c1 | . | 55* | 0.8 | . | 0.8
COc1ccc(-n2cc(CN(C)C3CCOCC3)c(-c3cccc(F)c3)n2)cc1 | . | 16 | 0.8 | . | 0.8
CCC(c1nnnn1CC1CCCO1)N(CCCO)Cc1cc2cccc(C)c2[nH]c1=O (stereo not drawn) | 84 | -2 | 1.2 | 81 | 1.2
OCCN1CCN(CCCc2c3c(cc4c2CCC4)CCC3)CC1 | 79 | 86* | 1.3 | 74 | 1.3
O=S(=O)(c1ccccc1)N1CCN(C2CCN(Cc3ccccc3)CC2)CC1 | 113 | 96* | 0.9 | 104 | 1
COc1ccc(C2C(C#N)=C(/N=C/N3CCN(C)CC3)OC3=C2C(=O)CC(C)(C)C3)cc1OC (stereo not drawn) | 88 | 64* | 1.1 | 86 | 0.9
CC(C)(CO)Nc1nc(N2CCCC2)nc(N2CCCC2)n1 | 92 | 100* | 1.1 | 91 | 1.1
CC(C)(C)c1ccccc1OCCOCCNCc1ccccc1 | 67 | 96* | 1 | 57 | 0.9
CCCCCCC(=O)Nc1nc(C)c(-c2csc(Nc3ccccc3OC)n2)s1 | 74 | 55* | 0.8 | 83 | 0.9
Cc1cccc(Cl)c1OCCCCn1ccnc1 | 90 | 98* | 1 | 85 | 1
CCO[C@@H]1OC(C(=O)N2CCCCCCC2)=C[C@H](c2ccc3c(c2)OCO3)[C@H]1CCCO | . | -1 | 0.9 | . | 0.9
COc1ccc(/C=C2\C(=O)N(Cc3ccc(F)cc3)CC(=O)N2Cc2ccccc2)cc1 | 55 | 95* | 0.8 | 67 | 0.8
CC(O)CNCCCOc1cccc(C(F)(F)F)c1 (stereo not drawn) | . | 67* | 1.2 | . | 1.1
CN(C)/N=C/c1c(O)ccc2ccccc12 | 93 | -6 | 0.7 | 98 | 0.7
COCC(=O)NC1CC2CCCC(C1)N2Cc1ccccc1 (stereo not drawn) | 111 | 0 | 1 | 107 | 1
COc1cc(NC(=O)c2cccc(Br)c2)nc(OC)n1 | . | -3 | 0.9 | . | 0.9
O=C(c1cc(N2C(=O)C3C4CCC(C4)C3C2=O)ccc1Cl)N1CCN(c2ccccc2)CC1 (stereo not drawn) | 93 | 72* | 0.9 | 84 | 0.9
CN(C)CCCNc1ccc(S(N)(=O)=O)cc1[N+](=O)[O-] | 92 | -6 | 1 | 84 | 1
CCc1cccc(OCCCCN(CC)CC)c1 | 82 | 98* | 1 | 85 | 1
COc1ccc(Nc2nnc(-c3ccc(C)cc3)c3ccccc23)cc1C(=O)N1CCCCC1 | 45 | 66* | 0.8 | 66 | 0.8
SMILES | PTEN del growth | L major viab | PMI act satM6P | HCT116 bCat-KO | PMI activator
CCCCCCCCOC(=O)C[N+](C)(C)C/C=C(/C)Cl | 103 | 67* | 1.1 | 89 | 1.1
COc1cccc2oc(-c3ccco3)cc(=O)c12 | 78 | 31 | 1.1 | 74 | 1.1
CC(C)Cc1cc(CN2CCCC(CO)(Cc3cccc(Cl)c3)C2)[nH]n1 (stereo not drawn) | . | 68* | 0.8 | . | 0.8
CCOC(=O)CNC(=O)Nc1cc(C(C)(C)C)nn1-c1ccccc1 | 98 | -3 | 1 | 93 | 1
CN(C)/C=N/S(=O)(=O)c1cccn1-c1ncc(C(F)(F)F)cc1Cl | . | 1 | 1.1 | . | 1
Cc1nc(CN(C)C(=O)c2cc(COc3ccc4ncccc4c3)on2)cs1 | . | 14 | 0.9 | . | 0.9
Cc1ccccc1-c1nc(CN2CCC(C(=O)O)CC2)c(C)o1 | 103 | -6 | 1 | 107 | 1
COc1ccc(C2N(S(=O)(=O)c3ccccc3)CCN2S(=O)(=O)c2ccc(C)cc2)cc1 (stereo not drawn) | 76 | 100* | 1 | 83 | 1.1
CCOc1ccccc1N1CCN(S(=O)(=O)c2cc(C)ccc2OC)CC1 | . | 10 | . | . | .
CC(=O)OC1=C(C#N)Cn2ccc3cccc1c32 | 90 | 2 | 1.3 | 86 | 1.1
N#C/C(=C/c1ccc(CNS(=O)(=O)c2ccccc2)o1)C(N)=O | 97 | 51* | 1 | 94 | 0.9
COc1ccccc1Nc1nc2ccc(C)cc2cc1C#N | 97 | -7 | 1.1 | 89 | 1.2
O=C1NCCN1CCNS(=O)(=O)c1ccc2ccccc2c1 | 108 | -7 | 1 | 100 | 1
